Compound activity (PubChem)
In the library only some 1.8% were active in any assay of this set; here they are far more common.
UPR CHOP act: activators of apoptotic arm of unfolded protein response (CHOP); CHO-CHOP luciferase reporter, UPR activation, luminescence; percent of tunicamycin response over DMSO baseline; AID 449763; 0.34% of 330,000 active; activation, % at 10 µM;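 active means at 10 µM dose, activation of 40% or more, normalized to positive control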;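 further: 100% = tunicamycin at 10 µg/mL and 0% = DMSO alone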
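Test system: CHO CHOP reporter cells. Input: 500 CHO-CHOP cells per well. Medium: F12 with 10% FBS. Technique: luciferase luminescence. Measure: percent activation relative to tunicamycin control. Dosing: 10 µM compound, 0.5% DMSO. Timing: 16-18 h cell attachment, then 6 h compound exposure, 37 °C.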
CRFR2-BP antag: antagonists of CRF-binding protein/CRF-R2 receptor complex. 0.59% of 350,000 active. inhibition, % at 11.8 µM. HEK293 CRF-R2/CRF-BP, CRF-induced calcium fluorescence;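 active means inhibition of the ligand-induced calcium signal above about 50% at the single tested concentration, limit read from the data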
697 NFkB inh: lowers PMA/ionomycin-induced NF-kB signal in 697 B cells | 0.33% of 330,000 active | 697 B-cell NF-kB luciferase reporter, 16 h | inhibition, % at 4 µM; in the data active means inhibition above about 35%
Jurkat NFkB inh: inhibitors of the PMA/ionomycin-induced NF-kB reporter in Jurkat cells; AID 435003; inhibition, % at 4 µM; 0.53% of 330,000 active; PMA/ionomycin-induced NF-kB luciferase reporter, luminescence; in the data active means inhibition above about 50%
XBP1 UPR activ: adaptive UPR (XBP1) activation; CHO-XBP1 luciferase reporter, IRE1-XBP1 UPR activation, luminescence; percent of tunicamycin response, DMSO as zero; AID 463104; activation, % at 20 µM; 0.33% of 330,000 active;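 active means versus positive control, 20 µM dose yields 30% or more activation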;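 further: 100% = tunicamycin at 10 µg/mL and 0% = DMSO only wells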
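Material – CHO cell line with stable XBP1 luciferase reporter · Buffer or medium – F12 plus 10% FBS · Compound – single point, 20 µM final compound, 1% DMSO · Schedule – 16-18 h cell attachment at 37 °C, then 6 h compound exposure · Signal – Steady-Glo luminescence read · Benchmarks – high control tunicamycin 10 µg/mL final, low control DMSO vehicle only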
Jurkat NFkB conf: inhibitors of the PMA/ionomycin-induced NF-kB reporter in Jurkat cells, retest. shares compounds with Jurkat NFkB inh. Jurkat NF-kB luciferase, 16 h. inhibition, % at 4 µM. 27% of 2,700 active. AID 435020;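 active means inhibition reaching about 45% at 4 µM in either replicate, limit read from the data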;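 further: plate controls were PMA/ionomycin stimulated DMSO wells for no effect and unstimulated DMSO wells for full effect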
* hit, by the source's call; . = not tested or not shown.

SMILES	UPR CHOP act	CRFR2-BP antag	697 NFkB inh	Jurkat NFkB inh	XBP1 UPR activ	Jurkat NFkB conf
CCC1=Nc2cc(C(=O)NCc3cccnc3)ccc2Sc2ccc(C)cc21	0	-8	-21	56*	8	19
Clc1ccc(OCc2nc(-c3ccncc3)no2)c(Br)c1	4	0	-196	-166	1	-96
CC(=O)Nc1ccc(S(=O)(=O)N2c3ccc(F)cc3CCC2C)cc1 (centres undefined)	1	7	-21	57*	3	42
Nc1ccc2oc(-c3cccc(Br)c3)nc2c1	6	-13	-182	-177	2	-38
CCCCCn1c2c(c(=N)c3ccccc31)CCC2	0	0	35	74*	1	47*
Cc1c(C(=O)N2CCN(c3ccc([N+](=O)[O-])cc3)CC2)oc2ccccc12	-1	18	14	51*	-5	32
O=C(Nc1ccc2c(c1)OCCO2)c1cccc(Br)c1	4	3	-55	-174	-3	-101
CCOC1=C(C#N)CC2(CC1)c1ccccc1-c1ccccc12	.	-5	.	.	.	.
CC1CN(C(C)C(=O)NC(c2ccccc2)c2ccccc2)CC(C)O1 (centres undefined)	0	-3	-5	-18	-1	.
CC(C)(C)c1ccc(/C=C/C(=O)Nc2nncs2)cc1	6	-53	-11	-171	2	-113
Cc1ccc(C(=O)Nc2nc(C(C)(C)C)cs2)s1	3	24	-135	-103	12	.
CNC(=O)Nc1ccc(Cn2cc(C(F)(F)F)ccc2=O)cc1	0	6	11	6	-3	.
COc1ccccc1C(=O)Nc1nc2cc3c(cc2s1)OCCO3	2	5	-194	-160	0	-98
COc1ccc(Cl)cc1NC(=O)CN(C)C(=O)c1cc(C)oc1C	0	5	4	7	-1	.
COC(=O)c1cnc(Oc2ccc(NC(=O)NC(=O)c3c(F)cccc3Cl)cc2)cc1C(F)(F)F	0	-37	-23	50*	1	46
COC(=O)/C(=C\Nc1ccc(Cl)cc1Cl)NC(=O)c1ccc(OC)cc1	2	9	-2	66*	0	-1
COC(=O)CSc1nnc(CSc2nc(C)cc(C)n2)n1Cc1ccco1	0	2	18	1	1	.
COc1ccc(C(=O)NNC(=O)c2ccccn2)cc1	-12	-1	-61	52*	-8	63*
COc1ccc(C(=O)NCCSc2ccccc2)cc1	-2	0	-204	-212	-2	-99
CCN(C(=O)COC(=O)c1cc2ccccc2cc1O)C1CCS(=O)(=O)C1 (centres undefined)	0	-9	-2	-6	-2	.
CCOc1ccc(Br)cc1C1=CC(=O)C[C@H](c2ccc(OC)cc2)C1	1	-77	-53	65*	2	47
COc1cc(NC(=O)c2csc(N)n2)cc(C(=O)Nc2cccc(C(F)(F)F)c2)c1	4	11	-33	64*	1	-1
COc1ccc(/C=C/c2ccc3cccc(O)c3n2)cc1Br	6	15	-75	-62	-1	.
COc1ccc(OC)c2sc(N(CCCN(C)C)C(=O)c3ccc(S(=O)(=O)N4CCc5ccccc5C4)cc3)nc12	-9	.	31	94*	-10	23
CCCCC(=O)NC(c1ccc(Cl)cc1Cl)c1ccc2cccnc2c1O (centres undefined)	0	3	-25	51*	-1	75*
SMILES	UPR CHOP act	CRFR2-BP antag	697 NFkB inh	Jurkat NFkB inh	XBP1 UPR activ	Jurkat NFkB conf
COc1cccc(-c2cc(=O)c3cc(NC(=O)c4ccc(Cl)cc4)ccc3[nH]2)c1	-1	7	-36	78*	-3	14
C=CS(=O)(=O)c1ccc(Oc2ccc(S(=O)(=O)C=C)cc2)cc1	-7	2	3	78*	-6	91*
COCCNC(=O)CN1N=C(c2ccc(C)cc2)CCC1=O	-1	8	10	0	0	.
COc1cccc(-c2cc(=O)c3cc(NC(=O)c4ccc(N(C)C)cc4)ccc3[nH]2)c1	1	-3	-111	87*	20	57*
Cc1cccn2cc(-c3ccccc3)nc12	1	-12	-118	-92	1	.
COc1ccc(-n2nc3cc(C)c(N)c(Br)c3n2)cc1	5	5	-164	-199	4	-112
O=C(NCc1ccco1)C1CC(c2cc(C(F)(F)F)cc(C(F)(F)F)c2)=NO1 (centres undefined)	-1	-1	-28	62*	8	20
Cc1ccc(NC(=O)C2CCN(S(=O)(=O)c3c(C)noc3/C=C/N(C)C)CC2)cc1	-1	-2	0	6	-2	.
COc1cc(-c2noc(C)c2C#Cc2ccsc2)cc(OC)c1OC	1	3	-34	63*	15	57*
CCc1ccc2oc(C(=O)NCCc3ccc(S(N)(=O)=O)cc3)cc(=O)c2c1	-1	3	20	-3	-3	.
CC(C)C(=O)NC(c1ccc(Cl)cc1Cl)c1ccc2cccnc2c1O (centres undefined)	2	18	-26	47	0	.
CCOC(=O)CSC1=C(C#N)C(c2ccc(C)s2)CC(=O)N1 (centres undefined)	0	14	5	57*	2	49*
O=C(Nc1nc2ccccc2[nH]1)c1cccc(F)c1	1	-17	-190	-150	-3	-107
Nc1nn2cc(-c3ccccc3)nc2c2ccccc12	3	-3	-182	-190	2	-84
O=c1c(-c2c(O)cc(O)c3c2O[C@H](c2ccc(O)cc2)CC3)c(-c2ccc(O)cc2)oc2cc(O)cc(O)c12	2	1	11	-6	2	.
O=C(CC(Nc1ccccc1Cl)C(=O)OCC(=O)c1cccs1)c1ccccc1 (centres undefined)	0	-1	-232	-200	2	2
Cc1ccc(NC(=O)CO/N=C(\N)c2nonc2N)cc1	0	-4	-4	-3	-1	.
CCOC(=O)C1=C(C)NC(SC)=C(C#N)C1CC(C)C (centres undefined)	-1	2	-66	57*	-1	17
CCN(CC)CC(=O)Nc1cc(N(C)C)nc2ccccc12	6	12	-1	4	-2	.
O=C(/C=C/c1cccc([N+](=O)[O-])c1)n1cnc2ccccc21	-4	-55	-43	71*	-4	40
COc1ccc(C(=O)Sc2ccc(C)cc2)cc1OC	7	9	17	11	3	.
